Yeast lifespan up = compounds extending yeast replicative lifespan, primary screen, S. cerevisiae, OD615. S. cerevisiae growth with nicotinamide; deaD strain in restrictive glucose medium. inhibition of the nicotinamide effect, % at 10 µM. 0.68% of 130,000 active;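 active means inhibition above a set limit, placed 3 SD over the median of all compounds, cut at about 26% in these data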;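 further: 0% = nicotinamide-treated wells and 100% = cells grown without nicotinamide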
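Measured by: optical density (absorbance) at 615 nm; System: modified budding yeast, DeaD strain; Medium: restrictive CSMM-D dextrose medium; Timing: 4 h preincubation then 48 h treatment at 30 °C.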
PostGolgi yeast = phenotypic screen on post-Golgi transport, primary screen; 0.9% of 98,000 active; post-Golgi transport phenotypic cell assay; inhibition, % at 10 µM; AID 739, 2007;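 further: yeast cells grown in 1536-well plates; yeast grown about 18 h at 30C before absorbance read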
Yeast growth inh = growth inhibitors of yeast BB579 in restrictive medium, primary screen, yeast lifespan-shortening project, S. cerevisiae; OD615, 48 h; AID 804, 2007; inhibition, % at 10 µM; 0.51% of 140,000 active;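 active means inhibition above a set limit, 3 SD over the mean compound inhibition, cut at about 44% in these data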
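Test system: DeaD yeast strain BB579 / Buffer or medium: restrictive glucose-based CSMM-D medium / Doses: single 10 µM dose / Schedule: 4 h cell preincubation, 48 h compound exposure, 30 °C humidified / Technique: culture absorbance at 615 nm / Controls: amphotericin B positive control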
PostGolgi ctrl = growth inhibition of yeast control strain, primary screen, counter-screen for post-Golgi transport modulator project | efflux-deficient yeast background strain, growth absorbance A615, 16 h | inhibition, % at 10 µM | 5% of 98,000 active | AID 738, 2007
The depositor's hits bear a star; nt = not tested or not shown. This is one part of a sample in which hits are shown more often than they occur. Unless noted, no stated cut-off is given here; in the data, active means inhibition above about 30%; inactive means the rest.

SMILES | Yeast lifespan up | PostGolgi yeast | Yeast growth inh | PostGolgi ctrl
Cn1c(NC(=O)c2cc(Br)ccc2Cl)cc(=O)n(C)c1=O | -7 | 3 | -29 | 12
Cc1cc(NC(=O)c2oc3ccccc3c2C)ccc1-n1cnnn1 | -15 | -8 | -37 | 34*
COc1ccc(Cn2nnnc2C(c2cc3ccc(OC)cc3[nH]c2=O)N2CCC(C)CC2)cc1 (centres undefined) | -7 | 13 | -2 | -5
Cc1ccc(C23CC4CC(CC(NC(=O)NC(C)(C)CO)(C4)C2)C3)cc1 | 1 | -2 | -25 | 38*
CC1CCCN(C(=O)CSCC(=O)Nc2nc(-c3cccs3)cs2)C1 (centres undefined) | -17 | -5 | -52 | 64*
O=S1(=O)C=C(Sc2nc3cc(Cl)ccc3o2)c2ccccc21 | 42 | 14 | -48 | 39*
COC(=O)c1cc(C#N)c(NCc2ccccc2)nc1C | -15 | 1 | -4 | 10
CN(C)N1C(=O)CC(NNC(=O)c2ccncc2)C1=O (centres undefined) | 2 | nt | 7 | nt
CCOC(=O)N1CCC(NC(=O)C2CCCN(S(C)(=O)=O)C2)CC1 (centres undefined) | 0 | 3 | -15 | 36*
COc1ccc(-c2nnc3sc(-c4ccco4)nn23)cc1OC | -17 | -2 | -49 | 18
O=[N+]([O-])c1cccnc1N1CCC(c2cc(-c3ccc(Cl)cc3Cl)n[nH]2)CC1 | -7 | 2 | 5 | 59*
CCNc1nc(N)c(C(=O)c2ccc(Cl)s2)s1 | -30 | 5 | -47 | 46*
CCOCCN1CCN(c2c(CC)c(C)nc3cc(-c4cc(OC)cc(OC)c4)nn23)CC1 | nt | nt | -16 | nt
COc1ccc(S(=O)(=O)Nc2ccc(S(=O)(=O)N3CCOCC3)cc2)cc1C | -26 | -3 | -38 | 36*
COc1ccc(C(=O)NCc2nnc(SCC(=O)Nc3nc4ccccc4s3)o2)cc1OC | -2 | nt | -15 | nt
O=C(/C=C\c1cccs1)c1c(O)ccc2ccc(=O)oc12 | 27* | nt | -31 | nt
CCOc1cccc(-c2nn3c(-c4ccco4)nnc3s2)c1 | -24 | 5 | -52 | 43*
COc1cccc(-c2nn3c(-c4cccc(C)c4)nnc3s2)c1 | -3 | 1 | -23 | 44*
OC(COc1ccc2c(c1)CCC2)CN1CCN(c2ccccc2F)CC1 (centres undefined) | -4 | 0 | -23 | 21
Cc1cccc(NC(=O)c2ccccc2OCC(=O)c2ccccc2)c1 | -4 | -4 | -13 | 30*
C#CCn1c(S(=O)(=O)Cc2ccc(OC)cc2)nc(-c2ccccc2)c1-c1ccccc1 | 0 | 0 | -39 | 25
CCOc1ccccc1NC(=O)C1CCN(S(=O)(=O)c2cccc3cccnc23)CC1 | -12 | -1 | -2 | 6
COc1cccc(C2(O)CCN(C(=O)Cc3cccnc3)CC2)c1 | -3 | -3 | -16 | 22
CCN(C(=O)c1cc2ccccc2oc1=O)c1cccc(C)c1 | -8 | 10 | 5 | -2
Clc1cccc(-c2cc3nc4c(c(NCc5ccco5)n3n2)CCCC4)c1 | -12 | -7 | -2 | 55*
SMILES | Yeast lifespan up | PostGolgi yeast | Yeast growth inh | PostGolgi ctrl
COc1ccc(C(=O)CSc2nnc(-c3ccccn3)n2Cc2ccco2)cc1 | -26 | 2 | -54 | 35*
CC(=O)Oc1c(Cl)cc(Cl)cc1/C=C/c1ccc2ccccc2n1 | -5 | -5 | -7 | 54*
Clc1cccc(Cl)c1Cn1c(-c2cccnc2Cl)nc2ccccc21 | -11 | 10 | -34 | 50*
N=c1c2c(-c3ccccc3)c(-c3ccccc3)n(Cc3ccco3)c2ncn1CCCn1ccnc1 | 43* | nt | -14 | nt
CCOC(=O)CSCC(=O)N1N=C(c2cccs2)CC1c1ccc(F)cc1 (centres undefined) | 22 | nt | -19 | nt
N#CC1=C(N)Oc2cc(O)ccc2C1c1ccncc1 (centres undefined) | -5 | -3 | -3 | -2
Cc1cc(C)n2c(SCc3ccc(Cl)cc3Cl)nnc2n1 | -6 | -4 | -12 | 36*
Cc1cccc(-n2c(=O)c3c(n4cnnc24)-c2ccccc2CC32CCCCC2)c1 | 8 | -18 | -42 | 46*
O=[N+]([O-])c1ccc(/C=N/Nc2ccc3ccccc3c2)o1 | 2 | nt | -36 | nt
Cc1ccc(OCCNC(=O)Cn2cnc3c(=O)n(C)c(=O)n(C)c32)cc1C | nt | nt | -23 | nt
O=C(COc1ccc(Br)cc1Cl)NC(=S)N1CCc2ccccc21 | -2 | nt | -30 | nt
COc1ccc(C)cc1N(C(=O)c1ccccc1F)c1nc2ccccc2s1 | -3 | nt | -19 | nt
Cc1ccc(CNc2ccc(S(=O)(=O)N3CCOCC3)cc2[N+](=O)[O-])cc1 | 5 | nt | -47 | nt
O=C(NCCN1C(=O)S/C(=C\c2ccc(F)cc2)C1=O)c1cccc(S(=O)(=O)N2CCOCC2)c1 | 2 | nt | -21 | nt
O=C(COC(=O)c1ccccc1)NCc1ccco1 | -12 | -2 | -7 | 0
O=C(Nc1nc2ccccc2s1)C1CC(=O)N(c2ccc(Cl)cc2)C1 (centres undefined) | -2 | 14 | -43 | 40*
CCN(CCCNC(=O)CCc1nc(-c2ccc(C)cc2)no1)c1cccc(C)c1 | -3 | 8 | -36 | 36*
O=C(CSc1nnc(-c2cc3ccccc3cc2O)n1Cc1ccco1)N1CCc2ccccc2C1 | 4 | 2 | -50 | 80*
C/C(CC(=O)N(C(C)C)C(C)C)=N\NC(=O)c1ccccc1Br | 7 | nt | -13 | nt
COc1ccc(-c2csc(Cc3nnc4n3CCCCC4)n2)cc1 | -15 | 13 | -12 | -4
Cn1c(-c2ccc(Br)cc2)cnc1NCc1cccnc1 | 42* | 2 | -29 | -7
CCc1ccc(OCC(=O)N(C)CCC#N)c(Br)c1 | -10 | -14 | -6 | 39*
CCOC(=O)c1c(-c2ccc(OC)cc2)csc1NC(=O)CCN1C(=O)c2ccccc2C1=O | -6 | 5 | -18 | 8
Cc1cc(C)nc(SCC(=O)c2cc3ccccc3oc2=O)n1 | 26 | -3 | -8 | -2
O=C(NCCc1ccccn1)C(F)(F)C(F)(F)C(F)(F)C(F)(F)C(F)(F)C(F)(F)C(F)(F)C(F)F | 33* | nt | -26 | nt
SMILES | Yeast lifespan up | PostGolgi yeast | Yeast growth inh | PostGolgi ctrl
CN(C)CCNC(=O)/C=N/O | 6 | nt | -16 | nt
CCOc1ccc2c(c1)-c1c(ssc1=S)C(C)(C)N2 | -12 | 7 | -33 | 31*
CCOC(=O)COc1ccc(S(=O)(=O)N2CCN(c3ccccc3)CC2)cc1 | 9 | nt | -47 | nt
Cc1ccc(C(=O)NC(O)C(Cl)Cl)cc1 (centres undefined) | 7 | nt | -60 | nt
Cc1ccccc1OCCC(=O)NCCc1ccc(S(N)(=O)=O)cc1 | -3 | nt | -11 | nt
C=CCc1cccc(CNc2nc3ccccc3n2C(C)C)c1O | -4 | -5 | -38 | 47*

Bioassay records as filed in PubChem.
